High-throughput results (PubChem BioAssay)
Shown is part of a subset that was picked to be rich in hits.
HSF1 inhib: HSF1 inhibition | NIH3T3-HGL HSE-luciferase, MG132-induced, luminescence 8 h; active compounds read low | activity change, negative = inhibition, % at 7.5 µM (by protocol) | 0.77% of 300,000 active | AID 2098;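 active means more than half of replicate wells show activity change below -50%, luminescence cut by over half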;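 further: luciferase reports HSF-1 transcriptional activity via heat shock element; 0% = median of DMSO wells and -100% = zero luminescence signal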
HSF1 activator: increases HSF-1 driven luciferase reporter signal | activation, % at 9 µM | 1.7% of 300,000 active | NIH3T3-HGL HSF-1 luciferase reporter, MG132, 8 h; 100% = twice DMSO control signal | AID 504408;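 active means mean replicate activation of at least 50% with a set share of replicates each reaching 50%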;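 further: 0% = median of the neutral control wells and 100% = twice that signal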
Lmaj promast: Leishmania major promastigote growth inhibition | 9% of 200,000 active | Leishmania major promastigotes, resazurin fluorescence viability | inhibition, % at 10 µM; in the data active means inhibition above about 50%;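 further: promastigotes grown with compound for 44 hours at 28 °C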
T cruzi inh: blocks replication of Trypanosoma cruzi; T. cruzi beta-gal in NIH3T3, luminescence, 90 h; inhibition, % (test concentration not listed); 1.4% of 300,000 active; AID 1885;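 active means mean inhibition across valid replicates above about 55%, limit read from the data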;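 further: signal also drops with host cell toxicity which is not excluded here; 0% = plate median of DMSO wells and 100% = zero luminescence signal; higher percent means less beta-gal luminescence so fewer parasites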
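compound dosing = single 50 nL compound addition per well in DMSO | material = NIH/3T3 host cells with β-galactosidase reporter T. cruzi | input = 5,000 host fibroblasts per well | timing = ≥90 h infection period, 3 h prior cell attachment | read-out basis = percent inhibition of parasite-derived β-gal signal | detection = GalScreen β-gal luminescence, detergent lysis, 60 min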
Hsp70 act: Hsp70 transcriptional activation, primary screen; 0.04% of 200,000 active; AID 1203; activation, % at 10 µM; HeLa Hsp70 promoter luciferase reporter, luminescence; scaled: vehicle 0, proteasome-inhibitor control 100%;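 active means activation above the mean across all tested compounds plus 3 SD, cutoff set per campaign, cut at about 5.5% in these data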;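 further: 100% = MG132 at 30 µM as the positive control and 0% = DMSO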
* = called active by the depositor; / = no result given.

SMILES | HSF1 inhib | HSF1 activator | Lmaj promast | T cruzi inh | Hsp70 act
CCC(=O)NC(c1ccc(N(C)C)cc1)c1c(O)ccc2ccccc12 (configuration not stated) | 4 | -1 | 100* | -7 | 0
COc1cccc(NC(=O)C(=O)NCC2CCCN2S(=O)(=O)c2ccccc2)c1 (configuration not stated) | 33 | 56* | / | 6 | /
CCOC(=O)c1sc(=NC(=O)c2cccs2)n(C)c1C | 29 | 53* | -7 | 6 | 0
NC(=O)c1ccc(NC(=O)CSc2nnc(-c3cccnc3)n2Cc2ccco2)cc1 | 4 | 2 | / | -16 | /
Clc1ccc(CSc2nnc(-c3ccncc3)s2)cc1 | 3 | 11 | / | 59* | /
COc1ccc(-c2c(C)oc3c(CN4CCN(CCO)CC4)c(O)ccc3c2=O)cc1OC | 2 | 6 | 99* | -7 | 0
Cc1ccc(-c2csc(N(CCCN(C)C)C(=O)c3ccco3)n2)cc1 | -7 | -26 | 27 | 48 | 0
CC(C)c1ccc(OCC(O)CN2CCN(c3ccccc3)CC2)cc1 (configuration not stated) | -10 | -21 | 87* | 16 | 0
Fc1ccc(CSc2ccc3nnc(-c4cccnc4)n3n2)cc1 | 2 | 29 | 66* | 8 | 0
Cc1ccc(NC(=O)C2CCN(S(=O)(=O)c3ccc(N4CCCC4=O)cc3)CC2)cc1Cl | -11 | -1 | / | 20 | /
CC(C)(C)Nc1nc(Cl)nc(NC(C)(C)C)n1 | -6 | -30 | 21 | -2 | 0
O=C(Nc1ccccc1N1CCOCC1)c1cc(-c2ccco2)nc2ccccc12 | -41 | -47 | 2 | -9 | 0
COc1ccc(C)c2sc(NNC(=O)COc3ccccc3)nc12 | -24 | -40 | 12 | -16 | 0
COC(=O)[C@@]1(Cc2ccc(F)cc2)[C@H]2c3cc(C(=O)N4CCCC4)n(Cc4ccc(C(F)(F)F)nc4)c3C[C@H]2CN1C(=O)c1ccccc1 | -1 | -5 | 87* | 34 | 0
CCOC(=O)c1cc(-c2ccc(OC)cc2)n(CCC(=O)NC2CCN(Cc3ccccc3)CC2)c1C | 3 | 18 | 84* | 45 | 0
COc1ccc(-c2nc3ccccn3c2NC2CCCCC2)cc1SC1CCCCC1 | 7 | 0 | / | 37 | /
CC(=O)NN1C(=O)/C(=C2/Sc3ccccc3N2C)SC1=S | 0 | 8 | / | -9 | /
CC(=O)COc1ccccc1OC(=O)c1ccco1 | -51* | -62 | -3 | -9 | 0
COc1ccc(S(=O)(=O)N2CCC(Cc3ccccc3)CC2)cc1NC(C)=O | 11 | 19 | / | -4 | /
O=C(NNc1ccccc1[N+](=O)[O-])Nc1ccc(Cl)c(Cl)c1 | 0 | 11 | 78* | 38 | 0
Cc1ccc(C)c2[nH]c(=O)c(CCNC(=O)C(C)(C)C)cc12 | -86* | -89 | -5 | -14 | 0
CC(C)Oc1cccc(C(=O)NC(=S)Nc2cccnc2)c1 | 6 | 39 | -9 | -12 | 0
CCCCCCCC(=O)NNC(=O)Cc1ccccc1 | -8 | -6 | -6 | -21 | 0
CCn1c(/C=C/N(C)c2ccccc2)[n+](CC)c2ccc(Cl)cc21 | -2 | -7 | 100* | 77* | 0
CNC(=S)N1C2CCC1CC(NC(=O)NC13CC4CC(CC(C4)C1)C3)C2 (configuration not stated) | -2 | -10 | -6 | 9 | 0
SMILES | HSF1 inhib | HSF1 activator | Lmaj promast | T cruzi inh | Hsp70 act
O=C(Nc1nccs1)c1ccc(Cl)c([N+](=O)[O-])c1 | -1 | 6 | / | 35 | /
O=C(CCc1ccccc1)NNC(=S)NC(=O)c1ccccc1 | 14 | 19 | 25 | -24 | 0
COC(=O)C1=CN(C2CC2)C=C(C(=O)OC)C1c1ccc(C(=O)OC)cc1 | -3 | 8 | -5 | 2 | 0
CCOC(=O)C(=CNc1cc(C(F)(F)F)ccc1N1CCOCC1)C(=O)OCC | -3 | 7 | / | 22 | /
Cc1cc(C(=O)NCCC2=CCCCC2)no1 | 15 | 51* | -1 | -5 | 0
CCOC(=O)C(C(=O)OCC)C(Nc1cccc(Br)c1)c1ccccc1 (configuration not stated) | 182 | 203* | 1 | -44 | 1
COCCN1CCN(C(=O)c2cc(COc3cc(C)ccc3C)on2)CC1 | 20 | 30 | / | 0 | /
CCN(C(=O)CSc1nncn1-c1ccccc1)c1c(N)n(Cc2ccccc2)c(=O)[nH]c1=O | -4 | -8 | -4 | -10 | 0
CNC(=O)COc1coc(CN2CCN(c3ccc(F)cc3)CC2)cc1=O | 1 | 0 | / | -39 | /
